Measured values of several laboratories.
Each line is one published result; the experiments were not run side by side.
Target: Mitogen-activated protein kinase 8 (MAPK8, Homo sapiens, UniProt P45983)

Cc1cc(NC(=O)c2cccc3cc(-c4cccc5[nH]nc(N)c45)ccc23)ccc1F  activity vs control (enzyme activity; inhibitor; 0.1 µM): 103%
CC(=O)C1=C(C)N(c2cccc(C(F)(F)F)c2)C(=O)N[C@@H]1c1ccc(C#N)nc1  remaining binding (cell-free assay; competition with immobilised ligand; 1 µM): 100%
Nc1ncnc2occ(-c3ccc(NC(=O)Nc4cc(C(F)(F)F)ccc4F)cc3)c12  remaining signal (cell-free assay; inhibitor; 20 µM): 11%
Cn1c2c(Cl)c(Cl)ccc2c2cn[nH]c(=O)c21  ΔTm (thermal stability; DSF; 10 µM): -0.3 °C
CC(C)(C)c1nc(-c2cccc(NS(=O)(=O)c3c(F)cccc3F)c2F)c(-c2ccnc(N)n2)s1  remaining activity (enzyme activity; inhibitor; radiometric; 1 µM): 89%
N#CCCc1ccc2c(c1)-c1[nH]c3ccc([N+](=O)[O-])cc3c1CC(=O)N2  remaining signal (cell-free assay; 0.5 µM): 93.1%
CCOCCn1cc(C(=O)Nc2ccc(-n3nc(-c4cccnc4)cc3C(F)(F)F)cn2)ccc1=O  remaining binding (cell-free assay; competition with immobilised ligand; 1 µM): 72%
COc1cc2ncnc(Nc3ccc(Oc4ccccc4)c(C)c3C)c2cc1OC  inhibition (enzyme activity; inhibitor; 1 µM): 2%
CNCc1ccc(-c2cc(-c3nc(-c4ccc(S(=O)(=O)C(C)C)cc4)cnc3N)on2)cc1  inhibition (enzyme activity; inhibitor; 2 µM): 8%
CN(C)C1CCN(CC#Cc2nn(C3CCCC3)c3nc(NCc4ccccc4)ncc23)C1 (stereo not drawn)  inhibition (enzyme activity; inhibitor; FRET; 1 µM): 5%
FC(F)(F)Oc1cccc(-c2cnc3ccc(-c4ccncc4)nn23)c1  activity vs control (enzyme activity; inhibitor; radiometric; 1 µM): 91%
Cc1cc(NC(=O)c2cccc(S(F)(F)(F)(F)F)c2)cc(-n2ccn3nc(-c4cccnc4)cc23)c1  remaining binding (cell-free assay; competition with immobilised ligand; 1 µM): 55.9%
COc1cc(-c2cc(-c3ccc(N4CCNCC4)cc3)cnc2C)cc(OC)c1OC  inhibition (enzyme activity; inhibitor; 1 µM): 2%
CO[C@@H](C)c1c(Nc2ccc([C@@H](N(C)C(=O)C3CCS(=O)(=O)CC3)C(F)(F)F)cc2)cnc2cc(Cl)nn12  remaining binding (cell-free assay; competition with immobilised ligand; 1 µM): 69%
Cn1c2c(c3ccc(Cl)c(Cl)c31)C(C#N)C1(CCNCC1)NC2=O (racemic)  ΔTm (thermal stability; DSF; 10 µM): 0.2 °C
COc1cc(Nc2cnc(C#N)c(O[C@H](C)CN(C)C)n2)ncc1-c1cnn(C)c1  remaining activity (enzyme activity; inhibitor; radiometric; 1 µM): 104%
C[C@@H]1CN(c2cc(-c3nn(C)c4ccc(OC5(C)CC5)cc34)ncn2)C[C@H](C)O1  remaining binding (cell-free assay; competition with immobilised ligand; 1 µM): 82%
N#CC1c2c([nH]c3c(Cl)c(Cl)ccc23)C(=O)NC12CCCCC2 (racemic)  ΔTm (thermal stability; DSF; 10 µM): 1.8 °C
O=C(Nc1cnn(-c2csc(C(=O)NC3COC3)c2)c1)Nc1c(F)cccc1Cl  remaining activity (enzyme activity; inhibitor; 5 µM): 49.1%
COc1cc(Cl)c(C(=O)N[C@@H](CN[C@H]2CC[C@@H](N)CC2)Cc2ccc(C#N)cc2)cc1-c1ccc(CN[C@H](C)c2ccc(C)cc2)o1  remaining activity (enzyme activity; inhibitor; 1 µM): 100%
CC/C(=N\NC(=O)NCc1cccc(O)c1)c1ccc(O)c(C)c1O  inhibition (enzyme activity; inhibitor; 0.1 µM): -2.4%
Cc1ccc(C(=O)NCc2ccsc2)cc1C#Cc1cn(C(C)C)c2ncnc(N)c12  activity vs control (enzyme activity; inhibitor; 1 µM): 103%
COc1cc2c(N3CCN(C(=O)Nc4ccc(OC(C)C)cc4)CC3)ncnc2cc1OCCCN1CCCCC1  remaining signal (cell-free assay; 0.5 µM): 105%
Cn1c2c(c3ccc(Cl)c(Cl)c31)C(C#N)C(C)(C)NC2=O (stereo not drawn)  ΔTm (thermal stability; DSF; 10 µM): 1.3 °C
CC(C)(C)C(=O)c1sc(NC2CCCCC2)nc1N  remaining activity (enzyme activity; inhibitor; 10 µM): 98%
FC(F)c1nc2ccccc2n1-c1nc(N2CCOCC2)nc(N2CCOCC2)n1  remaining activity (enzyme activity; inhibitor; 10 µM): 93%
O=C(Nc1ccc(Oc2ccc(F)cc2)cc1)N1CCc2ncccc2[C@H]1c1ccc(F)cc1  remaining binding (cell-free assay; competition with immobilised ligand; 1 µM): 91%
COc1cc(/C=C/C(=O)CC(=O)/C=C/c2ccc(O)c(OC)c2)ccc1O  activity vs control (enzyme activity; inhibitor; 1 µM): 99%
Cc1sc(C(=O)NC2COC2)cc1-n1cc(NC(=O)Nc2c(F)cccc2Cl)cn1  remaining activity (enzyme activity; inhibitor; 10 µM): 76.3%
CCN(CC)CCNC(=O)c1c(C)[nH]c(/C=C2\C(=O)Nc3ccc(F)cc32)c1C  remaining signal (cell-free assay; 0.5 µM): 91.8%
Cc1ccc(NC(=O)c2ccc(C)c(C(F)(F)F)c2)cc1C#Cc1nn(C2CCC(O)CC2)c2ncnc(N)c12 (stereo not drawn)  remaining signal (cell-free assay; 10 µM): 35%
N#Cc1c(NC(=O)c2cccc3ccccc23)sc2c1CCCC2  remaining signal (cell-free assay; 0.5 µM): 87.3%
CCCOc1ccc([C@@H]2[C@@H](C(=O)O)[C@H](c3ccc4c(c3)OCO4)CN2CC(=O)Nc2c(CC)cccc2CC)cc1  remaining binding (cell-free assay; competition with immobilised ligand; 1 µM): 87%
CC1(C)NC(=O)c2[nH]c3c(Cl)c(Cl)ccc3c2C1C#N (stereo not drawn)  ΔTm (thermal stability; DSF; 10 µM): 0.8 °C
Cc1cnc(NC2CCOCC2)nc1-n1cnc(C(=O)NC(CN)c2cc(F)cc(Cl)c2)c1 (stereo not drawn)  remaining activity (enzyme activity; inhibitor; radiometric; 1 µM): 56%
CC1=C(C#N)[C@@H](c2ccc3[nH]nc(C)c3c2)C(C#N)=C(c2ccc(Cl)cc2)N1  remaining binding (cell-free assay; competition with immobilised ligand; 1 µM): 65.2%
